Common to all, as to format: organism-based
Series [1] in a line: Acute toxicity in Swiss albino mouse assessed as SGOT level at 5 mg/kg, po administered once and observed for 7 days (reference value: 22.94 +/- 4.04 U/L). The settings on record: in vivo, 168 h, time 7 day.
Series [2] in a line: Acute toxicity in Swiss albino mouse assessed as relative brain weight at 5 to 300 mg/kg, po administered once and observed for 7 days. The settings on record: in vivo, 168 h, dose 5-300 mg/kg, time 7 day. An outline of the steps:
(§1)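 Acute oral toxicity per OECD guideline 423; mice 20–25 g, 3 male + 3 female per group, acclimatized 7 days at 22 ± 5 °C, 12 h light/dark. Compound dissolved in minimal DMSO, diluted in 0.7% CMC, single oral dose of 5, 50 or 300 mg/kg; controls given vehicle only. Clinical signs checked hourly on dosing day, then daily. Samples and body weights taken on day 7.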

Series [3] in a line: Acute toxicity in Swiss albino mouse assessed as relative heart weight at 5 to 300 mg/kg, po administered once and observed for 7 days. The settings on record: in vivo, 168 h, dose 5-300 mg/kg, time 7 day. Summed up:
as §1

Series [4] is described as follows: Acute toxicity in Swiss albino mouse assessed as bilirubin level at 5 mg/kg, po administered once and observed for 7 days (reference value: 0.44 +/- 0.06 mg/dl). The settings on record: in vivo, 168 h, time 7 day.
Series [5] in a line: Acute toxicity in Swiss albino mouse assessed as ALP level at 50 mg/kg, po administered once and observed for 7 days (reference value: 123.22 +/- 16.04 U/L). The note with it: in vivo, 168 h, time 7 day.
A short description of series [6]: Acute toxicity in Swiss albino mouse assessed as effect on gait at 5 to 300 mg/kg, po administered once and observed for 7 days. The settings on record: in vivo, 168 h, dose 5-300 mg/kg, time 7 day. An outline of the steps: as §1
The nature of series [7]: Acute toxicity in Swiss albino mouse assessed as absolute kidney weight at 5 to 300 mg/kg, po administered once and observed for 7 days. The note with it: in vivo, 168 h, dose 5-300 mg/kg, time 7 day. An outline of the steps: as §1
Series [8] can be described thus: Acute toxicity in Swiss albino mouse assessed as creatinine level at 300 mg/kg, po administered once and observed for 7 days (reference value: 0.11 +/- 0.03 mg/dL). The settings on record: in vivo, 168 h, time 7 day.
The nature of series [9]: Acute toxicity in Swiss albino mouse assessed as SGPT level at 300 mg/kg, po administered once and observed for 7 days (reference value: 12.65 +/- 2.98 U/L). The note with it: in vivo, 168 h, time 7 day.
Series [10] is described as follows: Acute toxicity in Swiss albino mouse assessed as ALP level at 300 mg/kg, po administered once and observed for 7 days (reference value: 123.22 +/- 16.04 U/L). The settings on record: in vivo, 168 h, time 7 day.
The nature of series [11]: Acute toxicity in Swiss albino mouse assessed as relative kidney weight at 5 to 300 mg/kg, po administered once and observed for 7 days. The settings on record: in vivo, 168 h, dose 5-300 mg/kg, time 7 day. An outline of the steps:
as §1

Series [12] can be described thus: Acute toxicity in Swiss albino mouse assessed as relative liver weight at 5 to 300 mg/kg, po administered once and observed for 7 days. The note with it: in vivo, 168 h, dose 5-300 mg/kg, time 7 day. Summed up: as §1
Series [13] can be described thus: Acute toxicity in Swiss albino mouse assessed as RBC level at 300 mg/kg, po administered once and observed for 7 days (reference value: 9.21 +/- 0.32 /mm3). The note with it: in vivo, 168 h, time 7 day.
The nature of series [14]: Acute toxicity in Swiss albino mouse assessed as absolute heart weight at 5 to 300 mg/kg, po administered once and observed for 7 days. The settings on record: in vivo, 168 h, dose 5-300 mg/kg, time 7 day. An outline of the steps: as §1
Series [15] is described as follows: Acute toxicity in Swiss albino mouse assessed as bilirubin level at 50 mg/kg, po administered once and observed for 7 days (reference value: 0.44 +/- 0.06 mg/dl). The settings on record: in vivo, 168 h, time 7 day.

Regarding `COc1ccc2c(c1)c(Cc1ccc(OCCN(C)C)cc1)c(-c1cc(OC)c(OC)c(OC)c1)n2Cc1ccc(OCCN(C)C)cc1`, the Activity in series [1] was 22.11 U/L; in [2] it was “Non-Toxic”; in [3], “Non-Toxic”; in [4], 0.3 mg/dL; in series [5], 106.88 U/L; in [6], “Non-Toxic”. In addition, the Activity result is “Non-Toxic” in series [7]; 0.15 mg/dL in series [8]; 16 U/L in series [9]; 98.7 U/L in [10]; “Non-Toxic” in series [11]; “Non-Toxic” in series [12]. The results for the Activity in series [13], in series [14] and in series [15] were 9.45 million/mm3, “Non-Toxic” and 0.35 mg/dL, respectively.

On to `COc1ccc2c(c1)c(Cc1ccc(OC(C)CN(C)C)cc1)c(-c1cc(OC)c(OC)c(OC)c1)n2Cc1ccc(OC(C)CN(C)C)cc1` (stereo not given), for which the Activity is 28.86 U/L in series [1]; “Non-Toxic” in [2]; “Non-Toxic” in series [3]; 0.34 mg/dL in [4]; 84.85 U/L in series [5]; “Non-Toxic” in series [6]. Besides, the Activity result in series [7] was “Non-Toxic”; in series [8], 0.14 mg/dL; in series [9], 19.12 U/L; in series [10] it was 74.12 U/L; in [11] it was “Non-Toxic”; in [12], “Non-Toxic”. The Activity in series [13] is 7.96 million/mm3; in [14], “Non-Toxic”; in series [15], 0.39 mg/dL.

The values are drawn from ChEMBL document CHEMBL4811308, “Design, synthesis and broad spectrum antibreast cancer activity of diarylindoles via induction of apoptosis in aggressive breast cancer cells” (Bioorg Med Chem, 2021).
